TAAR1 antag: human TAAR1 antagonism. CHO RD-HGA16 TAAR1, Fluo-8 calcium fluorescence, antagonist. inhibition, % at 3 µM. 360,000 tested, 1.5% active. AID 624466;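 active means inhibition above a per-plate cutoff, the mean inhibition of test compounds on that plate plus 3 SD, cut at about 49% in these data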
Target sequence (Q96RJ0 whole entry, looked up): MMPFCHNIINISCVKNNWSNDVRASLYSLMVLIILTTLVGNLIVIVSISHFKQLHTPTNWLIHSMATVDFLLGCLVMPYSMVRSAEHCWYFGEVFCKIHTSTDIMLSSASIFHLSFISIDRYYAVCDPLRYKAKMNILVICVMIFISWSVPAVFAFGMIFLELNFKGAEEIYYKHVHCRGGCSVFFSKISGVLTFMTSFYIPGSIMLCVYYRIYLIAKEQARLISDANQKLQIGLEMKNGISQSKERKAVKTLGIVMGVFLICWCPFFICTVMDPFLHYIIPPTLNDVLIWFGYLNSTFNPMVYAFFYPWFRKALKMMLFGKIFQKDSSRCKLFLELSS
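Material: CHO RD-HGA16 cells bearing hTAAR1; compound dosing: one-point dosing, 3 µM nominal final; schedule: dye loading 75 min at 37 °C, then 30 min room temperature; measured by: calcium fluorescence with Fluo-8; control set: vehicle and agonist controls; replication: n of 1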
OXTR ag: agonists of human oxytocin receptor; activation, % at 3 µM; 320,000 tested, 0.32% active; CHO-OTR cells, Fluo-8 calcium fluorescence; normalized: DMSO 0%, oxytocin 100%;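 active means activation above the mean of all tested compounds plus 3 SD, cutoff set per screening run, cut at about 20% in these data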;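 further: peak over basal fluorescence ratio from a 100 s FLIPR kinetic read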
Target sequence (P30559 whole entry, looked up): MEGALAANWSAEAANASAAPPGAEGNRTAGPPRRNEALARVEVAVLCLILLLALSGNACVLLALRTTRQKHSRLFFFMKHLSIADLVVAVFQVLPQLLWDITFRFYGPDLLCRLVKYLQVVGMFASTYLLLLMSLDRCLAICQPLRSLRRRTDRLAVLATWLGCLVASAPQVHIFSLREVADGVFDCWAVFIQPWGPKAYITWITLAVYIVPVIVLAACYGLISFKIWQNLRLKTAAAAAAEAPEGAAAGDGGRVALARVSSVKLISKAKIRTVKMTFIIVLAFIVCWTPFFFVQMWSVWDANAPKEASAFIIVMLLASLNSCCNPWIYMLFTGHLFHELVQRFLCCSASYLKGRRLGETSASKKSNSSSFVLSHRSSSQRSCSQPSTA
TAAR1 agonist: agonists of human TAAR1 | CHO RD-HGA16 TAAR1, Fluo-8 calcium fluorescence; vehicle wells 0%, saturating PEA agonist 100% | activation, % at 3 µM | Q96RJ0 | 360,000 tested, 0.99% active;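 active means activation above the mean activation of all test compounds in the run plus 3 SD, cut at about 38% in these data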
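Test system: RD-HGA16 (CHO) cells co-expressing Gα16 and hTAAR1; dosing: one-point dosing at 3 µM (nominal); timing: 17-24 h seeding, 75 min 37 °C dye, 30 min RT; signal: kinetic Fluo-8 calcium fluorescence; read-out basis: % activation relative to PEA EC100 response; controls: DMSO and PEA EC100; replicates: n 1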
OXTR potentiator: potentiates the human oxytocin receptor response. P30559. CHO-OTR cells, Fluo-8 calcium fluorescence, potentiator mode; 0% = oxytocin EC15, 100% = EC100. activation, % at 3 µM. 320,000 tested, 0.061% active;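 active means activation above that plate's cutoff, the mean activation of tested compounds plus 3 SD, cut at about 6.6% in these data, passing the limit was not always enough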
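Assay system: CHO cell line stably expressing human OTR | Also added: Oxytocin at about EC15, sub-maximal agonist stimulus | Times: Compound 6 min at room temperature before oxytocin, 100 s read | Measured by: Fluo-8 intracellular calcium fluorescence, ex 470-495, em 515-575 nm | Controls: EC15 oxytocin alone as 0%, 75 nM oxytocin as 100%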
V1aR counter: V1a receptor agonism, counter-screen for OXTR agonists; P37288; CHO-V1R cells, Fluo-8 calcium fluorescence, agonist mode; 0% DMSO, 100% 3 nM vasopressin; activation, % at 3 µM; 320,000 tested, 0.25% active;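 active means activation above the mean activation of all tested compounds plus 3 SD, per screening run, cut at about 20% in these data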;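 further: signal is peak over basal fluorescence ratio across a 100 second FLIPR read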
Each line names hits and unclear results; the compound was inactive in the other large screens. Shown are actives, neighbours in structure and some others; about 2.3% of the full set was active somewhere.

CC(C)c1cc(-c2cc(C(=O)NCc3ccccc3)on2)nc(NCC2CC2)n1	TAAR1 antag 77, OXTR ag 31, TAAR1 agonist 68, V1aR counter 35
O=C1N[C@H](Cc2ccccc2)COC(=O)[C@H](Cc2ccc(F)cc2)CC/C=C/C[C@@H]1CC(=O)N(CCO)Cc1ccccc1	TAAR1 antag 64, TAAR1 agonist 44
Fc1ccc(N2CCN(C(c3cccs3)c3nnnn3CCc3ccccc3)CC2)cc1 (stereo not drawn)	none
Cn1c2ccccc2c(=O)c2c(=O)n(C3CCCCCC3)c(C3CCCCC3)nc21	TAAR1 agonist 38 (no result: OXTR ag, OXTR potentiator, V1aR counter)
CCCN(CCC)c1cc(=O)nc2ccccn12	none (no result: OXTR ag, OXTR potentiator, V1aR counter)
O=C(c1cc(-c2cccs2)nc2ccccc12)N1CCN(c2ccccc2O)CC1	TAAR1 antag 58
Fc1ccc(CNC(=S)NCc2ccccc2)cc1	none
COc1cc(OC)cc(C(=O)NNC(=O)c2ccc3ccccc3n2)c1	none (no result: OXTR ag, OXTR potentiator, V1aR counter)
COc1ccc(CCNC(=O)C(=O)NCC2OCCN2S(=O)(=O)c2cc(F)ccc2F)cc1 (stereo not drawn)	TAAR1 antag 55
COc1ccc(-c2cc(C(=O)N3CCN(c4ccccc4O)CC3)c3ccccc3n2)cc1	TAAR1 antag 62
O=C(N/N=C/c1ccc(OC(=O)c2ccccc2)c([N+](=O)[O-])c1)c1ccc(O)cc1	TAAR1 antag 53
Cc1nn(CC(=O)Nc2ccc(Cl)cn2)c(C)c1Br	none
C=CCn1c(CSCc2ccc(Cl)cc2)nnc1SCC(=O)NCc1ccccc1	none
CCN(CC)c1ccc(C(=C2C=CC(=[N+](CC)CC)C=C2)c2ccccc2)cc1	TAAR1 antag 105 (no result: OXTR ag, OXTR potentiator, V1aR counter)
O=C(CCCN1C(=O)/C(=C\c2cccs2)SC1=S)Nc1ccccn1	none
COc1ccc(-c2csc(C(O)c3ccc(F)cc3)n2)cc1 (stereo not drawn)	TAAR1 antag 78, TAAR1 agonist 62 (no result: OXTR ag, OXTR potentiator, V1aR counter)
O=C(CCN1C(=O)/C(=C/c2cccs2)SC1=S)Nc1ccccn1	TAAR1 antag 50
COc1ccc(C(C)(O)c2nc(-c3ccc(F)cc3OC)cs2)cc1 (stereo not drawn)	none (no result: OXTR ag, OXTR potentiator, V1aR counter)
c1ccc(N2[C@@H]3c4ccccc4C[C@H]2c2ccccc23)cc1	none (no result: OXTR ag, OXTR potentiator, V1aR counter)
CN(C(=O)c1ccc(NC(=O)Cc2ccc([N+](=O)[O-])cc2)cc1)C1CCCC1	OXTR ag 22, TAAR1 agonist 48, V1aR counter 21
O=C(CC1Nc2c3ccccc3nc(=S)n2C1=O)NC1CCCCC1 (stereo not drawn)	none
Cc1cccc(C)c1-n1nnnc1C1(C)CCC(=O)N1Cc1cccs1 (stereo not drawn)	none (no result: OXTR ag, OXTR potentiator, V1aR counter)
O=C(N[C@@H](Cc1cccnc1)C(=O)N1CCC[C@H]1C(=O)NCc1ccccc1)c1ccc(Cl)cc1Cl	none (no result: OXTR ag, OXTR potentiator, V1aR counter)
C[C@H](CO)N1C[C@H](C)[C@H](CN(C)C(=O)Nc2ccc3c(c2)OCCO3)OCc2cnnn2CCCC1=O	none (no result: OXTR ag, OXTR potentiator, V1aR counter)
O=C1N[C@@H](c2ccccc2)COC(=O)[C@H](Cc2ccc(F)cc2)C/C=C\C[C@H]1CC(=O)N(CCO)Cc1ccccc1	none (no result: OXTR ag, OXTR potentiator, V1aR counter)
O=C1C(Cl)=C(Nc2ccc(O)cc2)C(=O)c2ccccc21	TAAR1 antag 56
O=C(CCN1CCOCC1)Nc1ccc(Cl)cc1	none
COC(=O)[C@]12C[C@H](CC(=O)N3CCC(c4ccccc4)CC3)C(=O)N(Cc3ccc4c(c3)OCO4)C1=C[C@H](COCc1ccccc1)O[C@@H]2C	none (no result: OXTR ag, OXTR potentiator, V1aR counter)
CC(=O)c1ccc(Nc2nc(C(N)Cc3ccc(Cl)cc3)cs2)cc1 (stereo not drawn)	TAAR1 agonist 50 (no result: OXTR ag, OXTR potentiator, V1aR counter)
COC(=O)C[C@@H]1C=C[C@@H](NC(=O)C2CCC2)[C@@H](CO)O1	none (no result: OXTR ag, OXTR potentiator, V1aR counter)
COC(=O)[C@]12C[C@H](CC(=O)NCc3cccs3)C(=O)N(Cc3ccccc3)C1=C[C@H](C(C)C)O[C@@H]2C1CC1	none (no result: OXTR ag, OXTR potentiator, V1aR counter)
Cc1cnc(CNC(=O)c2csc(COCCO)n2)cn1	none (no result: OXTR ag, OXTR potentiator, V1aR counter)
COC(=O)C1(C(=O)OC)c2ccccc2CN(S(=O)(=O)c2ccc(C)cc2)C1CC(C)=O (stereo not drawn)	none (no result: OXTR ag, OXTR potentiator, V1aR counter)
Cc1ncc(CO)c2c1Oc1nc(-c3ccccc3F)nc(SCC(=O)N(C)c3ccccc3)c1C2	none (no result: TAAR1 antag, TAAR1 agonist)
O=S1(=O)CC(N2CCCC2)CN1Cc1cn(Cc2cccc(Cl)c2)nn1 (stereo not drawn)	none (no result: OXTR ag, OXTR potentiator, V1aR counter)
Cc1ccc(NC(=O)c2ncn(CCCNCc3ccccn3)n2)cc1C	none (no result: OXTR ag, OXTR potentiator, V1aR counter)
COc1ccc([C@H]2CC(=O)C=C(c3cccc(OC)c3OC)C2)cc1OC	TAAR1 antag 52
CN1CCC(Oc2ccccc2Sc2ccc(C(F)(F)F)cc2)CC1	none
CCCCCc1c(C)nc(Nc2ccccc2)[nH]c1=O	TAAR1 agonist 38
COc1ccccc1-c1nc2c(c(SCC(=O)N3CCCCC3)n1)Cc1c(CO)cnc(C)c1O2	TAAR1 antag 54
COc1ccccc1C(=O)NCC(=O)N/N=C/c1cc(Br)ccc1OCc1ccccc1	TAAR1 antag 49
CCCCC(=O)NNC(=S)NC(=O)c1ccc([N+](=O)[O-])cc1	none
COc1ccnc(Oc2cccc(C(F)(F)F)c2)c1C(=O)N/C=N/OCc1ccccc1F	TAAR1 antag 54
COc1ccc(C(=O)N/C=C/n2cnc3cc(C(F)(F)F)ccc32)cc1	none
COc1cccc(Nc2nc(C(N)Cc3ccc(Cl)cc3)cs2)n1 (stereo not drawn)	TAAR1 antag 55, TAAR1 agonist 65 (no result: OXTR ag, OXTR potentiator, V1aR counter)
CCOC(=O)Cc1csc(NC(=O)C(C)c2ccc([N+](=O)[O-])cc2)n1 (stereo not drawn)	OXTR ag 27, TAAR1 agonist 50, V1aR counter 26
O=C(Nc1ccccc1)N(O)c1ccc(Cl)cc1	TAAR1 agonist 38
COc1cccc(NC(=O)Cc2csc(NC(=O)Nc3ccccc3OC)n2)c1	TAAR1 antag 56
O=C(NCCCc1ccccc1)[C@@H]1Cc2ccccc2CN1	none
COc1ccc(-c2cnc(SCC(=O)Nc3ccc4c(c3)OCO4)n2Cc2ccco2)cc1	TAAR1 antag 51 (no result: OXTR ag, OXTR potentiator, V1aR counter)
COc1cccc(N(C(=O)c2snc(C(N)=O)c2N)C(C(=O)NCC2CCCO2)c2ccc(F)cc2)c1 (stereo not drawn)	none
CCCCCc1c(-c2ccc(OC)cc2)ncn1CCc1ccccc1OC	TAAR1 antag 61 (no result: OXTR ag, OXTR potentiator, V1aR counter)
CC(Nc1nc(N2CCNCC2)nc2ccccc12)c1ccccc1 (stereo not drawn)	TAAR1 agonist 39
COc1ccc(OC)c(S(=O)(=O)N2CCC(C(=O)Nc3ccc(C)c(C)c3)CC2)c1	TAAR1 antag 61
CCCCC/C=C\C/C=C\C/C=C\C/C=C\CCCC(=O)O	OXTR potentiator 9.6 (no result: TAAR1 antag, TAAR1 agonist)
CCCn1cc(S(=O)(=O)c2ccccc2)c(=O)c2cc(CC)ccc21	none
Cc1nn(C)c(C)c1/C=N/N=C1\CCC2C3CCc4cc(O)ccc4C3CCC12C (stereo not drawn)	TAAR1 antag 63
COc1ccc(/C=N/NC(=O)CCCOc2ccc(Cl)cc2Cl)cc1[N+](=O)[O-]	TAAR1 antag 49
O=C(CSCc1ccccc1)NCCc1ccc(F)cc1	none
COc1ccccc1N1CCN(Cc2nc(N)nc(Nc3ccc(C)cc3)n2)CC1	none
